Activity calls are given as the source filed them. The rule behind the calls is not given here.
Columns and labels:
[1] = molecular target: T1, Cytosolic phospholipase A2 (Homo sapiens) (UniProt P47712); test: Inhibition of cPLA2alpha-mediated [3H]-arachidonic acid release in Ca2+ ionophore A23187-stimulated human neutrophils at 10 uM preincubated for 15 mins followed by Ca2+ ionophore A23187 stimulation measured after 5 mins by scintillation counting method
T1 sequence (whole entry): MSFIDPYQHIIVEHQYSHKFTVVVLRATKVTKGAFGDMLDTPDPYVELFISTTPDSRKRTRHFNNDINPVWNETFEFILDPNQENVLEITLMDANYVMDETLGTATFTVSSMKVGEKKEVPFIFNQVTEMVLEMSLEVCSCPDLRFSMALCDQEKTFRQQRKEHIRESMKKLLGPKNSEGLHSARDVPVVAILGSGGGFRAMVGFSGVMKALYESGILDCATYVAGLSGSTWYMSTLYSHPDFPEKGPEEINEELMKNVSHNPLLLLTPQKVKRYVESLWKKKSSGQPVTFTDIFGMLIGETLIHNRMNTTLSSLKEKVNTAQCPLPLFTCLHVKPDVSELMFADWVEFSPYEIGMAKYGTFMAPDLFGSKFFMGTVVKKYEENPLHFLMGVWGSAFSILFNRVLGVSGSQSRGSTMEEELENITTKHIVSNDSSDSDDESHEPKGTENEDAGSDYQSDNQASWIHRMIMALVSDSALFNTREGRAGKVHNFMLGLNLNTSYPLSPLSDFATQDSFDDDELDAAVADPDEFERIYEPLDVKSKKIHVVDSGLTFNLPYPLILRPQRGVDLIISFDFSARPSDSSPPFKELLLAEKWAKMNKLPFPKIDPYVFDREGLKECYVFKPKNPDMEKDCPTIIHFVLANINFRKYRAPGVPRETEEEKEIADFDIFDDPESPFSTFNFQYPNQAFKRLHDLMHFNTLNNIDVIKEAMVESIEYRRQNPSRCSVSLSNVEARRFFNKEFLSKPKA
Summary of the method: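 Neutrophils (1 × 10^7) labelled with 5 nM [3H]-AA for 120 min at 37 °C, washed with fatty-acid-free BSA buffer, pre-incubated 15 min at 37 °C with compound or 0.1% DMSO, then stimulated with 2.5 µM A23187 for 5 min. Released [3H]-AA in supernatant counted by liquid scintillation; n=3-4.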

[2] = molecular target: T2, Polyunsaturated fatty acid 5-lipoxygenase (Homo sapiens) (UniProt P09917); test: Inhibition of 5-LO in human M1 macrophages derived from LPS/IFNgamma-polarized human monocyte derived macrophages assessed as effect on t-LTB4 level at 3 uM preincubated for 15 mins followed by Escherichia coli (O6:K2:H1) challenge for 90 mins by LC-MS/MS analysis; design: scale not given: the % may be the effect or the level left
T2 sequence (whole entry): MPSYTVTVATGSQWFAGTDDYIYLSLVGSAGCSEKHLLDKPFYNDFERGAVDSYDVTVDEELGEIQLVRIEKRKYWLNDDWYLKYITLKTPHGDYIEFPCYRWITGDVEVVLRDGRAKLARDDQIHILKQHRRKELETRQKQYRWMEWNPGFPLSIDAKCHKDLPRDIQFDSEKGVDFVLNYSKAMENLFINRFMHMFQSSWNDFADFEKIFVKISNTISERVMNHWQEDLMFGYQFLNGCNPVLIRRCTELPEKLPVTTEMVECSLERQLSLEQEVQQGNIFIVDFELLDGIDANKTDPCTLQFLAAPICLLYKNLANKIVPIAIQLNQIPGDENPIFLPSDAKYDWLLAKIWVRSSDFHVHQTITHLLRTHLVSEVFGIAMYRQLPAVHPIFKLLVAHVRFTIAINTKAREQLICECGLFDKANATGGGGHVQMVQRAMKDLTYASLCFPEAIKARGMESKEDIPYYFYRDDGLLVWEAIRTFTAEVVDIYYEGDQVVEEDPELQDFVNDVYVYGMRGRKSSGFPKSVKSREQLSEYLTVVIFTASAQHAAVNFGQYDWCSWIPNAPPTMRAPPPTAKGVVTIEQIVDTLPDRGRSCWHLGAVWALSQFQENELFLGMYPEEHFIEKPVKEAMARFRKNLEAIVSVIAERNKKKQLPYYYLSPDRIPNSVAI
Summary of the method: (§1)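 Monocytes differentiated 6 days with GM-CSF (20 ng/ml) in RPMI/10% FCS, then polarized 48 h with LPS 100 ng/ml plus IFN-γ 20 ng/ml (M1). Cells (2 × 10^6) in PBS with 1 mM CaCl2 pre-incubated 15 min at 37 °C with 3 µM compound or 0.1% DMSO, then E. coli O6:K2:H1 (1:50) for 90 min. Methanol with deuterated standards added; SPE; UPLC-MS/MS; expressed as % of vehicle.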

[3] = molecular target: T3, Polyunsaturated fatty acid 5-lipoxygenase (Homo sapiens, UniProt P09917); test: Inhibition of 5-LO in human neutrophils using arachidonic acid as substrate assessed as reduction in 5-LO product formation preincubated for 15 mins followed by substrate addition measured after 10 mins in presence of Ca2+ ionophore A23187 by HPLC analysis
T3 sequence (P09917 whole entry): T2 sequence (whole entry)
Summary of the method: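 Human neutrophils (5 × 10^6 in 1 ml PBS with 1 mg/ml glucose) pre-incubated 15 min at 37 °C with compound or 0.1% DMSO, then activated with 1 mM CaCl2 and 2.5 µM A23187, with or without 20 µM AA; 5-LO products measured after 10 min. Residual activity at 10 µM; IC50 by nonlinear regression from 4-5 concentrations; mean ± SEM, n=3-4.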

Homo sapiens = species on record: Homo sapiens; test: Modulation of LO-mediated RvE3 level in human M2 macrophages derived from IL4-polarized human monocyte derived macrophages at 3 uM preincubated for 15 mins followed by Escherichia coli (O6:K2:H1) challenge for 90 mins by LC-MS/MS analysis
Summary of the method: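 Monocytes differentiated 6 days with M-CSF (20 ng/ml), then polarized 48 h with IL-4 20 ng/ml (M2). Cells (2 × 10^6) in PBS/1 mM CaCl2 pre-incubated 15 min at 37 °C with 3 µM compound or 0.1% DMSO, then challenged with E. coli O6:K2:H1 (1:50) for 90 min. Lipid mediators extracted by SPE with deuterated internal standards and quantified by UPLC-MS/MS as % of vehicle.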

[4] = molecular target: T2, Polyunsaturated fatty acid 5-lipoxygenase (Homo sapiens); test: Inhibition of 5-LO in human M1 macrophages derived from LPS/IFNgamma-polarized human monocyte derived macrophages assessed as effect on 5-HETE level at 3 uM preincubated for 15 mins followed by Escherichia coli (O6:K2:H1) challenge for 90 mins by LC-MS/MS analysis; design: scale not given: the % may be the effect or the level left; summary of the method: as §1
[5] = molecular target: T2, Polyunsaturated fatty acid 5-lipoxygenase (Homo sapiens); test: Inhibition of recombinant human 5-LO binding to FLAP expressed in HEK293 cells at 10 uM after 1 hr by DAPI staining-based immunofluorescence microscopic analysis; format: cell-based
Summary of the method: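 HEK293 cells stably expressing 5-LO/FLAP, treated with 10 µM compound for 10 min and then 2.5 µM A23187 for 20 min at 37 °C, fixed, and probed with anti-5-LO/anti-FLAP primaries. This was followed by oligonucleotide-linked secondaries (1 h, 37 °C), ligation, rolling-circle amplification and DAPI nuclear stain. Proximity ligation signals counted microscopically in 100 cells from three experiments.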

[6] = molecular target: T2, Polyunsaturated fatty acid 5-lipoxygenase (Homo sapiens); test: Inhibition of 5-LO in human M1 macrophages derived from LPS/IFNgamma-polarized human monocyte derived macrophages assessed as effect on 5-HEPE level at 3 uM preincubated for 15 mins followed by Escherichia coli (O6:K2:H1) challenge for 90 mins by LC-MS/MS analysis; design: scale not given: the % may be the effect or the level left; summary of the method: as §1

For O=C(O)c1ccc(N(Cc2cccc(OCc3ccccc3)c2)S(=O)(=O)c2ccc(-c3ccccc3)cc2)cc1, the inhibition [1] was “inactive”, the Activity [2] was 17% and the IC50 [3] was 400 nM. The Activity (Homo sapiens) was 121%, the Activity [4] was 35% and the inhibition [5] was “Active”. It also gave an Activity [6] of 23%.

Reference: ChEMBL document CHEMBL4270576, “Discovery of a benzenesulfonamide-based dual inhibitor of microsomal prostaglandin E2 synthase-1 and 5-lipoxygenase that favorably modulates lipid mediator biosynthesis in inflammation” (Eur J Med Chem, 2018)
